{
  "source": "BindingDB's records for doi:10.1021/jm801330n",
  "about": "(University of Siena, 2009)",
  "target": "Reverse transcriptase (Human immunodeficiency virus 1, UniProt Q9WKE8)",
  "assay": "Binding affinity to HIV1 reverse transcriptase treated for 3 mins by surface plasmon resonance",
  "method_in_brief": "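Kinetic titration SPR at 25 °C against an RT surface, with an untreated dextran surface as reference. Running buffer: 10 mM Hepes, 150 mM NaCl, 3.4 mM EDTA, 0,01% P20, 4% DMSO, pH 7.5. Five sequential 3-min injections at 50 µL·min^-1 (0.075–1.2 µM, 2-fold steps), each followed by 2-min dissociation, and a final 20-min dissociation. Data were double-referenced.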",
  "data": [
    {"smiles": "COc1ccc([C@@H]2C[C@H]2CSc2nc([C@H](C)c3c(F)cccc3F)c(C)c(=O)[nH]2)cc1", "values": [
      {"measurement": "koff", "result": "2.1e-05", "unit": "s⁻¹"}
    ]}
  ]
}
